# Data published in ChEMBL document CHEMBL4376827, “Structure-Activity Relationship Studies To Identify Affinity Probes in Bis-aryl Sulfonamides That Prolong Immune Stimuli” (J Med Chem, 2019).
# Columns and labels:
# Homo sapiens [1] = species on record: Homo sapiens; assay: Activation of LPS-induced NF-kappaB activity in human THP1-Blue-NF-kappaB cells assessed as increase in SEAP reporter activity at 5 uM incubated for 20 hrs by quanti-blue SEAP assay relative to control
# Outline: (§1)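 THP1-Blue NF-κB cells, 10^5/well, in RPMI with 10% FBS, pen/strep and Normocin. Compound (5 μM single point or graded concentrations, 0.05% DMSO) is added together with LPS; methods give final LPS 10 μg/mL, table footnote gives 10 ng/mL. Supernatant SEAP is read after 20 h by QuantiBlue colorimetry at 630 nm.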
# Homo sapiens [2] = species on record: Homo sapiens; assay: Activation of IFNalpha signalling in human ISRE-bla-THP1 cells assessed as increase in type-1 IFN-alpha induced ISRE activity at 5 uM preincubated for 16 hrs followed by CCF4-AM substrate addition and measured after 3 hrs by FRET based assay relative to control; assay type: cell-based
# Outline: (§2)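 ISRE-bla THP-1 cells, 5×10^4/well, in RPMI with 10% dialyzed FBS, 0.1 mM non-essential amino acids, 1 mM pyruvate and pen/strep. Cells are co-treated with IFN-α (final 100 U/mL) and compound: 5 μM single point or graded concentrations, 0.05% DMSO. After 16 h, CCF4-AM is added for 3 h at RT in the dark.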
# THP-1 = assay: Cytotoxicity against human THP1 cells assessed as reduction in cell viability at 5 uM incubated for 18 hrs by MTT assay relative to control; settings: thp-1, 18 h
# [3] = Activation of LPS-induced NF-kappaB activity in human THP1-Blue-NF-kappaB cells assessed as increase in SEAP reporter activity incubated for 20 hrs by quanti-blue SEAP assay; outline: as §1
# [4] = Activation of IFNalpha signalling in human ISRE-bla THP1 cells assessed as increase in type-1 IFN-alpha induced ISRE activity preincubated for 16 hrs followed by CCF4-AM substrate addition and measured after 3 hrs by FRET based assay; assay type: cell-based; settings: THP-1; outline: as §2
compound,measurement,setting,value
CCCCCN(c1cc(OC)c(Cl)cc1OC)S(=O)(=O)c1ccc(OCC)cc1,Activity,Homo sapiens [1],135%
same,Activity,Homo sapiens [2],105%
same,Activity,THP-1,72.9%
COc1cc(NS(=O)(=O)c2ccc(CNC(=O)OC(C)(C)C)cc2)c(OC)cc1Cl,Activity,Homo sapiens [1],100%
same,Activity,Homo sapiens [2],101%
same,Activity,THP-1,109.2%
C#CCCN(c1cc(OC)c(Cl)cc1OC)S(=O)(=O)c1ccc(OCC)cc1,Activity,Homo sapiens [1],206%
same,Activity,Homo sapiens [2],201%
same,Activity,THP-1,70.1%
CCCCCCN(c1cc(OC)c(Cl)cc1OC)S(=O)(=O)c1ccc(OCC)cc1,Activity,Homo sapiens [1],81%
same,Activity,Homo sapiens [2],99%
same,Activity,THP-1,95.2%
CCOc1ccc(S(=O)(=O)N(CCCNC(=O)c2ccc(-c3c4ccc(=[N+](C)C)cc-4oc4cc(N(C)C)ccc34)c(C(=O)O)c2)c2cc(OC)c(Cl)cc2OC)cc1,Activity,Homo sapiens [1],111%
same,Activity,Homo sapiens [2],123%
same,Activity,THP-1,76.9%
C#CCOCCOCCOCCN(c1cc(OC)c(Cl)cc1OC)S(=O)(=O)c1ccc(OCC)cc1,Activity,Homo sapiens [1],107%
same,Activity,Homo sapiens [2],130%
same,Activity,THP-1,73.7%
C#CCCCN(c1cc(OC)c(Cl)cc1OC)S(=O)(=O)c1ccc(OCC)cc1,Activity,Homo sapiens [1],182%
same,Activity,Homo sapiens [2],184%
same,Activity,THP-1,70.7%
CCOc1ccc(S(=O)(=O)N(CC(C)C)c2cc(OC)c(Cl)cc2OC)cc1,Activity,Homo sapiens [1],175%
same,Activity,Homo sapiens [2],193%
same,Activity,THP-1,76.7%
CCOc1ccc(S(=O)(=O)N(CCCN)c2cc(OC)c(N=[N+]=[N-])cc2OC)cc1.Cl,Activity,Homo sapiens [1],138%
same,Activity,Homo sapiens [2],117%
same,Activity,THP-1,68.9%
COc1cc(NS(=O)(=O)c2ccc(C(N)=O)cc2)c(OC)cc1Cl,Activity,Homo sapiens [1],103%
same,Activity,Homo sapiens [2],94%
same,Activity,THP-1,91%
COc1cc(NS(=O)(=O)c2ccc(C(=O)O)cc2)c(OC)cc1Cl,Activity,Homo sapiens [1],89%
same,Activity,Homo sapiens [2],104%
same,Activity,THP-1,98.2%
CCOc1ccc(S(=O)(=O)N(CCCNC(=O)OC(C)(C)C)c2cc(OC)c(Cl)cc2OC)cc1,Activity,Homo sapiens [1],134%
same,Activity,Homo sapiens [2],140%
same,Activity,THP-1,75.6%
COc1ccc(S(=O)(=O)Nc2cc(OC)c(Cl)cc2OC)cc1N,Activity,Homo sapiens [1],158%
same,Activity,Homo sapiens [2],166%
same,Activity,THP-1,77.3%
CCOc1ccc(S(=O)(=O)N(CCCO)c2cc(OC)c(Cl)cc2OC)cc1,Activity,Homo sapiens [1],219%
same,Activity,Homo sapiens [2],178%
same,Activity,THP-1,68.5%
CCOc1ccc(S(=O)(=O)Nc2cc(OC)c(Cl)c(OC)c2)cc1,Activity,Homo sapiens [1],179%
same,Activity,Homo sapiens [2],218%
same,Activity,THP-1,71.4%
CCOc1ccc(S(=O)(=O)Nc2ccc(Cl)c(OC)c2)cc1,Activity,Homo sapiens [1],126%
same,Activity,Homo sapiens [2],99%
same,Activity,THP-1,83.7%
COc1cc(NS(=O)(=O)c2ccc(C#N)cc2)c(OC)cc1Cl,Activity,Homo sapiens [1],97%
same,Activity,Homo sapiens [2],106%
same,Activity,THP-1,102.9%
CCOC(=O)CN(c1cc(OC)c(Cl)cc1OC)S(=O)(=O)c1ccc(OCC)cc1,Activity,Homo sapiens [1],202%
same,Activity,Homo sapiens [2],184%
same,Activity,THP-1,81.4%
CCCN(c1cc(OC)c(Cl)cc1OC)S(=O)(=O)c1ccc(OCC)cc1,Activity,Homo sapiens [1],227%
same,Activity,Homo sapiens [2],199%
same,Activity,THP-1,71.6%
CCCOc1ccc(S(=O)(=O)Nc2cc(OC)c(Cl)cc2OC)cc1,Activity,Homo sapiens [1],149%
same,Activity,Homo sapiens [2],125%
same,Activity,THP-1,71.3%
CCOc1ccc(S(=O)(=O)N(CCCN)c2cc(OC)c(Cl)cc2OC)cc1.Cl,Activity,Homo sapiens [1],189%
same,Activity,Homo sapiens [2],182%
same,EC50,[3],3320 nM
same,EC50,[4],3040 nM
same,Activity,THP-1,71%
CCCc1ccc(S(=O)(=O)Nc2cc(OC)c(Cl)cc2OC)cc1,Activity,Homo sapiens [1],102%
same,Activity,Homo sapiens [2],103%
same,Activity,THP-1,85.7%
COc1cc(NS(=O)(=O)c2ccc(OC)c(Br)c2)c(OC)cc1Cl,Activity,Homo sapiens [1],87%
same,Activity,Homo sapiens [2],101%
same,Activity,THP-1,85%
CCCCN(c1cc(OC)c(Cl)cc1OC)S(=O)(=O)c1ccc(OCC)cc1,Activity,Homo sapiens [1],192%
same,Activity,Homo sapiens [2],156%
same,Activity,THP-1,77.7%
CCOc1ccc(S(=O)(=O)N(c2cc(OC)c(Cl)cc2OC)C(C)C)cc1,Activity,Homo sapiens [1],76%
same,Activity,Homo sapiens [2],169%
same,Activity,THP-1,103.2%
CCOC(=O)CCCN(c1cc(OC)c(Cl)cc1OC)S(=O)(=O)c1ccc(OCC)cc1,Activity,Homo sapiens [1],199%
same,Activity,Homo sapiens [2],199%
same,Activity,THP-1,80.1%
CCOc1ccc(S(=O)(=O)N(CCCNC(=O)CCCCCNC(=O)c2ccc3c(c2)C(=O)OC32c3ccc(O)cc3Oc3cc(O)ccc32)c2cc(OC)c(Cl)cc2OC)cc1,Activity,Homo sapiens [2],96%
same,Activity,THP-1,98.1%
COc1cc(NS(=O)(=O)c2ccc(Oc3ccccc3)cc2)c(OC)cc1Cl,Activity,Homo sapiens [1],98%
same,Activity,Homo sapiens [2],95%
same,Activity,THP-1,91.3%
C#CCN(c1cc(OC)c(Cl)cc1OC)S(=O)(=O)c1ccc(OCC)cc1,Activity,Homo sapiens [1],232%
same,Activity,Homo sapiens [2],213%
same,Activity,THP-1,72%
CCOc1ccc(S(=O)(=O)Nc2ccc(Cl)cc2OC)cc1,Activity,Homo sapiens [1],141%
same,Activity,Homo sapiens [2],109%
same,Activity,THP-1,78.3%
CCOc1ccc(S(=O)(=O)Nc2cc(OC)c(N)cc2OC)cc1,Activity,Homo sapiens [1],101%
same,Activity,Homo sapiens [2],102%
same,Activity,THP-1,92.2%
CCNC(=O)CCCN(c1cc(OC)c(Cl)cc1OC)S(=O)(=O)c1ccc(OCC)cc1,Activity,Homo sapiens [1],206%
same,Activity,Homo sapiens [2],137%
same,Activity,THP-1,78.2%
COc1cc(NS(=O)(=O)c2ccc([N+](=O)[O-])cc2)c(OC)cc1Cl,Activity,Homo sapiens [1],101%
same,Activity,Homo sapiens [2],103%
same,Activity,THP-1,97.4%
CCOc1ccc(S(=O)(=O)N(CCCC(=O)O)c2cc(OC)c(Cl)cc2OC)cc1,Activity,Homo sapiens [1],230%
same,Activity,Homo sapiens [2],151%
same,Activity,THP-1,73.4%
CCOc1ccc(S(=O)(=O)Nc2cc(OC)c(Br)cc2OC)cc1,Activity,Homo sapiens [1],176%
same,Activity,Homo sapiens [2],235%
same,Activity,THP-1,68.8%
CCCCCCCN(c1cc(OC)c(Cl)cc1OC)S(=O)(=O)c1ccc(OCC)cc1,Activity,Homo sapiens [1],108%
same,Activity,Homo sapiens [2],95%
same,Activity,THP-1,90.4%
CCCCOc1ccc(S(=O)(=O)Nc2cc(OC)c(Cl)cc2OC)cc1,Activity,Homo sapiens [1],101%
same,Activity,Homo sapiens [2],106%
same,Activity,THP-1,95.3%
CCOc1ccc(S(=O)(=O)Nc2cc(OC)ccc2OC)cc1,Activity,Homo sapiens [1],116%
same,Activity,Homo sapiens [2],96%
same,Activity,THP-1,73.1%
COc1cc(NS(=O)(=O)c2ccc(OC)c(N=[N+]=[N-])c2)c(OC)cc1Cl,Activity,Homo sapiens [1],104%
same,Activity,Homo sapiens [2],104%
same,Activity,THP-1,87.2%
C#CCOc1ccc(S(=O)(=O)Nc2cc(OC)c(Cl)cc2OC)cc1,Activity,Homo sapiens [1],97%
same,Activity,Homo sapiens [2],99%
same,Activity,THP-1,80.9%
COc1ccc(S(=O)(=O)Nc2cc(OC)c(Cl)cc2OC)cc1,Activity,Homo sapiens [1],226%
same,Activity,Homo sapiens [2],219%
same,EC50,[3],1850 nM
same,EC50,[4],1400 nM
same,Activity,THP-1,69.6%
COc1cc(NS(=O)(=O)c2ccc(O)cc2)c(OC)cc1Cl,Activity,Homo sapiens [1],98%
same,Activity,Homo sapiens [2],104%
same,Activity,THP-1,85.2%
COc1cc(NS(=O)(=O)c2ccc(N)cc2)c(OC)cc1Cl,Activity,Homo sapiens [1],101%
same,Activity,Homo sapiens [2],103%
same,Activity,THP-1,96%
COc1cc(NS(=O)(=O)c2ccc(CN)cc2)c(OC)cc1Cl,Activity,Homo sapiens [1],103%
same,Activity,Homo sapiens [2],111%
same,Activity,THP-1,97%
C#CCN(c1cc(OC)c(N=[N+]=[N-])cc1OC)S(=O)(=O)c1ccc(OCC)cc1,Activity,Homo sapiens [1],217%
same,Activity,Homo sapiens [2],182%
same,Activity,THP-1,73.4%
COC(=O)c1ccc(S(=O)(=O)Nc2cc(OC)c(Cl)cc2OC)cc1,Activity,Homo sapiens [1],191%
same,Activity,Homo sapiens [2],202%
same,Activity,THP-1,74.4%
CCOc1ccc(S(=O)(=O)Nc2cc(OC)c([N+](=O)[O-])cc2OC)cc1,Activity,Homo sapiens [1],133%
same,Activity,Homo sapiens [2],110%
same,Activity,THP-1,79.2%
CCOc1ccc(S(=O)(=O)Nc2cc(OC)c(N=[N+]=[N-])cc2OC)cc1,Activity,Homo sapiens [1],215%
same,Activity,Homo sapiens [2],201%
same,Activity,THP-1,76.6%
COc1cc(NS(=O)(=O)c2ccccc2OC)c(OC)cc1Cl,Activity,Homo sapiens [1],96%
same,Activity,Homo sapiens [2],101%
same,Activity,THP-1,92.1%
CCCCCCCCCCCCN(c1cc(OC)c(Cl)cc1OC)S(=O)(=O)c1ccc(OCC)cc1,Activity,Homo sapiens [1],97%
same,Activity,Homo sapiens [2],100%
same,Activity,THP-1,93%
COc1cccc(S(=O)(=O)Nc2cc(OC)c(Cl)cc2OC)c1,Activity,Homo sapiens [1],116%
same,Activity,Homo sapiens [2],104%
same,Activity,THP-1,79.6%
CCOc1ccc(S(=O)(=O)N(CCCNC(=O)CCCC[C@H]2SC[C@H]3NC(=O)N[C@H]32)c2cc(OC)c(Cl)cc2OC)cc1,Activity,Homo sapiens [1],195%
same,Activity,Homo sapiens [2],175%
same,Activity,THP-1,69.6%
CCOC(=O)c1ccc(S(=O)(=O)Nc2cc(OC)c(Cl)cc2OC)cc1,Activity,Homo sapiens [1],189%
same,Activity,Homo sapiens [2],169%
same,Activity,THP-1,70.8%
CCOc1ccc(S(=O)(=O)N(Cc2ccccc2)c2cc(OC)c(Cl)cc2OC)cc1,Activity,Homo sapiens [1],181%
same,Activity,Homo sapiens [2],159%
same,Activity,THP-1,71.7%
CCOc1ccc(S(=O)(=O)N(CCCNC(=O)CCCC[C@H]2SC[C@H]3NC(=O)N[C@H]32)c2cc(OC)c(N=[N+]=[N-])cc2OC)cc1,Activity,Homo sapiens [1],162%
same,Activity,Homo sapiens [2],140%
same,Activity,THP-1,73.8%
CNC(=O)c1ccc(S(=O)(=O)Nc2cc(OC)c(Cl)cc2OC)cc1,Activity,Homo sapiens [1],103%
same,Activity,Homo sapiens [2],105%
same,Activity,THP-1,77%
CCOc1ccc(S(=O)(=O)N(CCc2ccccc2)c2cc(OC)c(Cl)cc2OC)cc1,Activity,Homo sapiens [1],131%
same,Activity,Homo sapiens [2],141%
same,Activity,THP-1,44%
